# ChEMBL document CHEMBL2424585, “Biological evaluation of hyperforin and its hydrogenated analogue on bacterial growth and biofilm production” (2013)
# The source made the active and inactive calls. The rule behind the calls is not given here.
# Tests used:
# Assay type in all cases: functional
# [1] = tested on: Staphylococcus aureus; test: Antibacterial activity against methicillin-resistant Staphylococcus aureus Ig5 clinical isolate assessed as reduction of microorganisms in biofilm at 25 ug/ml after 18 hrs by XTT assay relative to untreated control; set-up: scale not given: the % may be the effect or the level left
# Outline: (§1)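 Mature 24 h biofilms grown in TSB + 2% glucose were PBS-rinsed and exposed to the stated concentration for 18 h at 37 °C with shaking. Metabolic activity was then measured by XTT (1 mg/mL in PBS) with menadione, 2 h at 37 °C in the dark, absorbance 492 nm. Activity is expressed as OD relative to untreated TSB biofilms. Triplicate.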
# [2] = tested on: Enterococcus faecalis; test: Antibacterial activity against Enterococcus faecalis ATCC 29212 assessed as reduction of microorganisms in biofilm at 25 ug/ml after 18 hrs by XTT assay relative to untreated control; set-up: scale not given: the % may be the effect or the level left; outline: as §1
# [3] = tested on: Staphylococcus aureus; test: Antibacterial activity against Staphylococcus aureus ATCC 43300 assessed as reduction of microorganisms in biofilm at 25 ug/ml after 18 hrs by XTT assay relative to untreated control; set-up: scale not given: the % may be the effect or the level left; outline: as §1
# [4] = tested on: Staphylococcus aureus; test: Antibacterial activity against Staphylococcus aureus ATCC 29213 assessed as reduction of microorganisms in biofilm at 25 ug/ml after 18 hrs by XTT assay relative to untreated control; set-up: scale not given: the % may be the effect or the level left; outline: as §1
# [5] = tested on: Staphylococcus aureus; test: Antibacterial activity against methicillin-resistant Staphylococcus aureus Ig5 clinical isolate after 18 hrs by XTT assay
# Outline: (§2)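 Mature biofilms grown in TSB + 2% glucose from ~10^5 cfu/mL: 4 h shaken adhesion at 37 °C, medium replaced, then 24 h at 37 °C. Rinsed with PBS, then serial dilutions (150–18.7 or 25–6.25 μg/mL; PEG-200 vehicle for one agent) added for 18 h at 37 °C with shaking. Viability read by XTT–menadione, 2 h dark, 492 nm. MBIC = lowest concentration with no detectable biofilm growth. Triplicate.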
# [6] = tested on: Enterococcus faecalis; test: Antibacterial activity against Enterococcus faecalis ATCC 29212 after 18 hrs by XTT assay; outline: as §2
# [7] = tested on: Staphylococcus aureus; test: Antibacterial activity against Staphylococcus aureus ATCC 29213 after 18 hrs by XTT assay; outline: as §2
# [8] = tested on: Staphylococcus aureus; test: Antibacterial activity against methicillin-resistant Staphylococcus aureus ATCC 43300 after 18 hrs by XTT assay; outline: as §2
# [9] = tested on: Escherichia coli; test: Antibacterial activity against Escherichia coli ATCC 25922 after 18 hrs by MTT assay
# Outline: (§3)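 Broth microdilution MIC per CLSI M7-A6. Serial 2-fold dilutions in cation-adjusted Mueller-Hinton broth (20 mg/L Ca2+, 10 mg/L Mg2+), ranging 16 to 0.25 μg/mL (DMSO stock) or 256 to 0.25 μg/mL (ethanol stock). Inoculum 5 × 10^5 cfu in saline. Incubated 37 °C, 18 h. Growth detected by MTT colour change. MIC = lowest concentration with no visible growth.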
# [10] = tested on: Enterococcus faecalis; test: Antibacterial activity against Enterococcus faecalis ATCC 29212 after 18 hrs by MTT assay; conditions: ATCC 29212, 18 h; outline: as §3
# [11] = tested on: Staphylococcus aureus; test: Antibacterial activity against methicillin-resistant Staphylococcus aureus Ig5 clinical isolate after 18 hrs by MTT assay; conditions: Ig5, 18 h; outline: as §3
# [12] = tested on: Staphylococcus aureus; test: Antibacterial activity against Staphylococcus aureus XU212 after 18 hrs by MTT assay; conditions: XU212, 18 h; outline: as §3
# [13] = tested on: Staphylococcus aureus; test: Antibacterial activity against Staphylococcus aureus SA1199B after 18 hrs by MTT assay; outline: as §3
# [14] = tested on: Staphylococcus aureus; test: Antibacterial activity against Staphylococcus aureus EMRSA-15 after 18 hrs by MTT assay; conditions: EMRSA-15, 18 h; outline: as §3
# [15] = tested on: Staphylococcus aureus; test: Antibacterial activity against methicillin-resistant Staphylococcus aureus ATCC 43300 after 18 hrs by MTT assay; conditions: ATCC 43300, 18 h; outline: as §3
# [16] = tested on: Staphylococcus aureus; test: Antibacterial activity against Staphylococcus aureus ATCC 25923 after 18 hrs by MTT assay; conditions: ATCC 25923, 18 h; outline: as §3
# [17] = tested on: Staphylococcus aureus; test: Antibacterial activity against Staphylococcus aureus ATCC 29213 after 18 hrs by MTT assay; conditions: ATCC 29213, 18 h; outline: as §3
# [18] = tested on: Staphylococcus aureus; test: Antibacterial activity against Staphylococcus aureus RN4220 after 18 hrs by MTT assay; conditions: RN4220, 18 h; outline: as §3
# [19] = tested on: Staphylococcus aureus; test: Antibacterial activity against methicillin-resistant Staphylococcus aureus Ig5 clinical isolate assessed as reduction of microorganisms in biofilm at 150 ug/ml after 18 hrs by XTT assay relative to untreated control; set-up: scale not given: the % may be the effect or the level left; outline: as §1
# [20] = tested on: Staphylococcus aureus; test: Antibacterial activity against Staphylococcus aureus ATCC 43300 assessed as reduction of microorganisms in biofilm at 37.5 ug/ml after 18 hrs by XTT assay relative to untreated control; set-up: scale not given: the % may be the effect or the level left; outline: as §1
# [21] = tested on: Enterococcus faecalis; test: Antibacterial activity against Enterococcus faecalis ATCC 29212 assessed as reduction of microorganisms in biofilm at 37.5 ug/ml after 18 hrs by XTT assay relative to untreated control; set-up: scale not given: the % may be the effect or the level left; outline: as §1
# [22] = tested on: Staphylococcus aureus; test: Antibacterial activity against Staphylococcus aureus ATCC 29213 assessed as reduction of microorganisms in biofilm at 150 ug/ml after 18 hrs by XTT assay relative to untreated control; set-up: scale not given: the % may be the effect or the level left; outline: as §1
# [23] = tested on: Staphylococcus aureus; test: Antibacterial activity against Staphylococcus aureus Ig5 assessed as reduction of microorganisms in biofilm at 37.5 ug/mL after 18 hrs by XTT assay relative to untreated control; set-up: scale not given: the % may be the effect or the level left; outline: as §1
Compound,MBIC [5] [µg/mL],MBIC [6] [µg/mL],MBIC [7] [µg/mL],MBIC [8] [µg/mL],MIC [9],MIC [10] [µg/mL],MIC [11] [µg/mL],MIC [12] [µg/mL],MIC [13] [µg/mL],MIC [14] [µg/mL],MIC [15] [µg/mL],MIC [16] [µg/mL],MIC [17] [µg/mL],MIC [18] [µg/mL],other results
C1CCC(NC2CCCCC2)CC1.CC(C)=CCC[C@]1(C)[C@@H](CC=C(C)C)C[C@]2(CC=C(C)C)C(=O)C(CC=C(C)C)=C(O)[C@@]1(C(=O)C(C)C)C2=O,25,25,25,25,inactive,1,1,0.5,2,2,1,1,1,,Activity [1]: 33%; Activity [2]: 34%; Activity [3]: 21%; Activity [4]: 45%
CCn1cc(C(=O)O)c(=O)c2cc(F)c(N3CCNCC3)cc21 [NORFLOXACIN],,,,,,4,2,4,32,0.5,4,2,2,1,"MIC ([9]; ATCC 25922, 18 h): 0.12 µg/mL"
C1CCC(NC2CCCCC2)CC1.CC(C)CCC[C@]1(C)[C@@H](CCC(C)C)C[C@@]2(CCC(C)C)C(=O)[C@]1(C(=O)C(C)C)C(=O)C(CCC(C)C)=C2O [OCTAHYDROHYPERFORIN DICYCLOHEXYLAMMONIUM SALT],37.5,37.5,150,37.5,inactive,4,4,1,4,,4,4,4,1,Activity [19]: 45%; Activity [20]: 47%; Activity [21]: 45%; Activity [22]: 52%; Activity [23]: 52%
